SMILES strings stand for the structures.

These results are taken from article PMC355911 (Journal of Insect Science, 2002).

One assay concerns the target T1, DmEcR/DmUSP (Drosophila melanogaster, UniProt P34021).
T1 sequence (P34021 1-878): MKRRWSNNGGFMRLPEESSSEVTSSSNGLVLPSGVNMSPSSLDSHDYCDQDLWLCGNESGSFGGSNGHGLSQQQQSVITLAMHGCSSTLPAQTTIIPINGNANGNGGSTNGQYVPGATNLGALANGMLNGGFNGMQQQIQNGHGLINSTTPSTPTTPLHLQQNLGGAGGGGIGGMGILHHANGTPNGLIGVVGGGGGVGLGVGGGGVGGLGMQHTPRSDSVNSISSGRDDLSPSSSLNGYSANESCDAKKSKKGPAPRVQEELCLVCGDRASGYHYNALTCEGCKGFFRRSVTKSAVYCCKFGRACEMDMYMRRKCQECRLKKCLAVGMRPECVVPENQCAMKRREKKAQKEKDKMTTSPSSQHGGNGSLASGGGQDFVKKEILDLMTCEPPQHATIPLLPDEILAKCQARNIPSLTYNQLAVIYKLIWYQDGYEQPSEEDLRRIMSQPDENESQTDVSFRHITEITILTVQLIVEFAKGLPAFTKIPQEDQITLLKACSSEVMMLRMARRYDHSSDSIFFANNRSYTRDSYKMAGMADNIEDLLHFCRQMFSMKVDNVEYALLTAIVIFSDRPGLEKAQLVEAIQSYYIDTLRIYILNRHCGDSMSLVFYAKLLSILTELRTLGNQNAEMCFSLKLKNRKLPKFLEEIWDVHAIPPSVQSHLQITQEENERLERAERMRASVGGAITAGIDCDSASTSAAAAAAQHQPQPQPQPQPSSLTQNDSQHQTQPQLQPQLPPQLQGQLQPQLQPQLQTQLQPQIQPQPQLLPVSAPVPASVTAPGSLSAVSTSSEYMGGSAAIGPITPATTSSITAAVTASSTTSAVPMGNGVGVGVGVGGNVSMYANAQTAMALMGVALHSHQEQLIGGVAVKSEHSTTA
T1 sequence (P20153 1-508 partner): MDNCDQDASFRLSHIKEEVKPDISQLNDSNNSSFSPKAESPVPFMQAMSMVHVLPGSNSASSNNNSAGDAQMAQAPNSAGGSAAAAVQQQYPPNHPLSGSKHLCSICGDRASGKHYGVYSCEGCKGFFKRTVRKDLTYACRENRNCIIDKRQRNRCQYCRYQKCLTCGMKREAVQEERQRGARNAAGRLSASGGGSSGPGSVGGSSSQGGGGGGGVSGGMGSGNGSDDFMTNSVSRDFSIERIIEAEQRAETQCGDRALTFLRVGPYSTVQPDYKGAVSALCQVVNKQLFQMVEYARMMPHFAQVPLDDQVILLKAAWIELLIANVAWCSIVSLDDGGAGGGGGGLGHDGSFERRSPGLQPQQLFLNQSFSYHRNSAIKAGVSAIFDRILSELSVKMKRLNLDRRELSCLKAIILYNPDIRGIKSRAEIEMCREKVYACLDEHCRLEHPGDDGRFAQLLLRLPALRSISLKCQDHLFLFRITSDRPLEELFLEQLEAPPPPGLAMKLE
The assay is described as follows: UV-irradiation of receptor complex with ligand, then [3H]ponasterone A binding. The conditions noted are these: ligand 100 nM, 350 nm for 20 min, [3H]ponA 2.55 nM. In short, it runs like this:
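Crude extracts of bacterially expressed DmEcR/DmUSP were incubated with 100 nM ligand at 7°C for 16 h to equilibrium. Samples were irradiated in quartz tubes on a merry-go-round at 350 nm for 20 min, with non-irradiated controls. Unbound steroid was stripped with fatty-acid-free BSA plus dextran-coated charcoal (10 mM Tris/HCl, pH 7.2), 5 min ice-cold, then spun at 13,000 × g. Supernatant was equilibrated with 2.55 nM [3H]ponA at 7°C, DCC-stripped again, and scintillation-counted. Duplicates.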

The target in the next assay is T2, CfEcR/CfUSP (Choristoneura fumiferana, UniProt O77255).
T2 sequence (O77255 1-541): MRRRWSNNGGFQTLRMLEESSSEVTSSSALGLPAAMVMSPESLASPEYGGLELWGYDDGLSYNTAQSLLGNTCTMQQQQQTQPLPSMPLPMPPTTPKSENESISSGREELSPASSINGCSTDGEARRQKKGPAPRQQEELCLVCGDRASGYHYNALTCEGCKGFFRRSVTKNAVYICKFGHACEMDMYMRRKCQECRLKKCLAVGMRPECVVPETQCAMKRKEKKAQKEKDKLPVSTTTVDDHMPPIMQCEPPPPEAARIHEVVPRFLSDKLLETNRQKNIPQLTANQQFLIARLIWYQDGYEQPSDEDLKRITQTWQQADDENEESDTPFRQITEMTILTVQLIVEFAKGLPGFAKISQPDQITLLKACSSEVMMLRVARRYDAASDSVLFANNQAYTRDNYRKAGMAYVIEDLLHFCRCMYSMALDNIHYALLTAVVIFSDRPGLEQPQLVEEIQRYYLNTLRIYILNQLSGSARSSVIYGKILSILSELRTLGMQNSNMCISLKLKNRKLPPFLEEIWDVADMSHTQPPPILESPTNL
T2 sequence (O76202 1-472 partner): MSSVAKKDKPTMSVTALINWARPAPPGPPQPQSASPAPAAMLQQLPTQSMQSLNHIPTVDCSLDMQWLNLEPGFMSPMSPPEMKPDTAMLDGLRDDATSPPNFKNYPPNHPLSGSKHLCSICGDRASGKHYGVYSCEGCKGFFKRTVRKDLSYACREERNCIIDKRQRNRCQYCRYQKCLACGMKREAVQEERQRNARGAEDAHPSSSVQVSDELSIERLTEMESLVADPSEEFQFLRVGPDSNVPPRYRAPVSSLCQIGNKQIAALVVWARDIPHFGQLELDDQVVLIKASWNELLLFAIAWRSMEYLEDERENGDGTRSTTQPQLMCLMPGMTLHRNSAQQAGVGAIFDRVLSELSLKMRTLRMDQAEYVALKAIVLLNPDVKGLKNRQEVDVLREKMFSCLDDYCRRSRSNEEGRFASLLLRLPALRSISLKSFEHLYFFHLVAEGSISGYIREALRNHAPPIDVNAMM
The assay can be described thus: UV-irradiation of receptor complex with ligand, then [3H]ponasterone A binding. The conditions noted are these: ligand 100 nM, 350 nm for 20 min, [3H]ponA 2.55 nM.

With `CC(C)(O)CC[C@@H](O)[C@](C)(O)[C@H]1CC[C@@]2(O)C3=CC(=O)[C@@H]4C[C@@H](O)[C@@H](O)C[C@]4(C)[C@H]3CC[C@]12C` [compound 1, 20-hydroxyecdysone], the “binding capacity for [3H]ponasterone A after irradiation with ligand (in words)” value at DmEcR/DmUSP (listed as 20E) and at CfEcR/CfUSP (listed as 20E) was “no blocking” each time.

Take `CC(C)CC[C@@H](O)[C@](C)(O)[C@H]1CC[C@@]2(O)C3=CC(=O)[C@@H]4C[C@@H](O)[C@@H](O)C[C@]4(C)C3=CC[C@]12C` [compound 5, dacryhainansterone]: the “binding capacity for [3H]ponasterone A after irradiation with ligand (in words)” value at DmEcR/DmUSP and at CfEcR/CfUSP was “significantly reduced” in each case.
